Data on 38 variants can be found in the RNAGym collection of RNA variant scans (doi:10.1126/science.aae0568).

Variants at the floor of the assay were thinned out.

To fix the notation:
B1: tRNA (parent)
chain: GUUCCGUUGGCGUAAUGGUAACGCGUCUCCCUCCUAAGGAGAAGACUGCGGGUUCGAGUCCCGUACGGAACG

In the data set the parent is B1. Kind of data set: yeast fitness relative to wild type (ratio to wild type); higher = fitter; tRNA-Arg(CCU), competitive growth, 37 C, YPD. In short, it runs like this: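 Variants of the tRNA-Arg(CCU) gene were chemically synthesised with a 3% per-site mutation rate across 69 sites and placed at the native genomic locus in Saccharomyces cerevisiae. Six parallel replicates of the pooled strains were competed in YPD at 37°C for 24 hours, and gene amplicons from the start and end populations were read by 100-nucleotide paired-end sequencing. Darwinian fitness relative to wild type was derived from changes in genotype frequencies. Genotypes required ≥ 100 starting reads, and estimates < 0.5 were set to 0.5.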
Consider GUUCCGUUGGGGUAAUGGUAACGCGUCUCCCGCCUAAGGAGAAGACUGCGGGUACGAGACCCGUACAGAACG, for which the yeast fitness was no more than 0.5.

Consider GUUCCGUUGGUGUAAUGGUGACGCGUCUGCCUCGUAAGGAGAAGACUGCGGGUCCGAGUCCCGUACGGAACG, for which the yeast fitness was no more than 0.5.

As to GUUCCGUUGGUGUGAGGGUAACGGGCCUCCCUCCUAAGGAGAAGACGGCCGGUUCGAGUCCCGUAAGGAACG, the yeast fitness was no more than 0.5.

On to GUUCCGUUGGGGUAAUGGUAACGCGUCUCCCACCUACGAAGAGGACUGCGGGUCCGAGUCCGGUACGGAACG, for which the yeast fitness was no more than 0.5.

On to GUUCCGUUGGUGUAAUGGUAACGCGUCUCCCUCCUUAGGAGAAGACUGCGGGUUCGAGUCCCGUACGGAUCG, for which the yeast fitness turned out to be 0.694.

Regarding GUUCCGUUGGUGUAAUGGUAACGCGUCUCCCUCCUAAGGGGAACACUGCGGGCUAGAGUCCCGUUCGGAACG, the yeast fitness is no more than 0.5.

On to GUUCCGUUGGUGUAAUGGUACCGCGUCUCCCUCCUGAGGAGAAGACUGCGGGUUCGAGUCCCGUACGGAACG, for which the yeast fitness is no more than 0.5.

Consider GUUCCGUUGGUGUAAUGGUAACGCGUCUCCCUCCUAAGGAGCAGACUGCGGGUUCGCGUCCCGUACGGAACG, for which the yeast fitness was no more than 0.5.

For GUUCCGUUGGUGUAAUGGUCACGCGUCUCCCUCCUAAGGAGAAGACUGGGGGUUCGAGUCCCGUACAGAACG, the yeast fitness was no more than 0.5.

GUUCCGUUGGGGUAAUGGUAACGCGUCUCCCUCCUAAGGAGAAGACUGCGGGUCCGAGUCCUGUACGGAACG: the yeast fitness was no more than 0.5.

As to GUUCCGUUGGUGUGAUGGUAACGCGUCUCCCUCCUAAGGAGAAGACUGCGGGUUCGGGCCCCGUACGGUACG, the yeast fitness was no more than 0.5.

As to GUUCCGUUGGUGUAAUGGUAGCGCGUCUGCCUCCUAAGGAGAAGACUGCGGGUUCGAGUCGCGUACGGAACG, the yeast fitness was no more than 0.5.

For GUUCCGUUGGUGUAUUGGUAACGCGUCUCCCUCCUAAGGAGAAGACUGCGGGUUCCAGUCCCGUACGGAACG, the yeast fitness was no more than 0.5.

As for GUUCCGUUGGUGUAAUGGUAACGCGUCUCCCUCCUACGGAGGUGACUGCGGGUUCGAGUCCAGUACGGAACG, the yeast fitness was no more than 0.5.

Regarding GUUCCGUUGGUGUAAUGGUACGGCGUCUCCCUCCUAAGGAGAAGACUGCGGGUCCGAGUCCAGUACGGAACG, the yeast fitness was no more than 0.5.

For GUUCCGUUGGUGUAAUGGUAACGCGUCUCCCUCCUAAGGAGAAGCCUGCGGGUUCGAGUCCCGUACGGAACG, the yeast fitness is 0.836.

GUUCCGUUGGUGUGAUGGUAACGCGUCUCCCUCCUAAGGAGAAGACUGCGGGUUCGAGUCCCGUUCGAAACG: the yeast fitness was found to be 0.617.

As for GUUCCGUUGGUGUAAUGGUGAACCGUCGCCCUCCUAAGGAGAGGACUGCGGGUUCGGGUCCCGUACGGAUCG, the yeast fitness was 0.587.

On to GUUCCGUUGGUGUAAUGGUGACGCGUCUCCCUCCUCAGGAGAAGACUGGGGGUUCGAGUCGGGUACGGAACG, for which the yeast fitness is no more than 0.5.

As to GUUCCGUUGGUGUAAUGGUUACGUGUCUACCUCCUAAGGAGAAGACUGCGGGUUCGAGACCCGUACCGCACG, the yeast fitness was no more than 0.5.

As to GUUCCGUUGGUGUAAUGGUCAGGCGUCUCCCUCCUAAGGAGAAGACUGCGGGUUCGAGUCCCGUACGGAACG, the yeast fitness worked out at 0.576.

Consider GUUCCGUUGGGGUAAUGGUAACGCGUCUCCCUCCCAAGGAGACGACUGCGGCUACGAGUCCCGUACGGAACG, for which the yeast fitness is 0.644.

Consider GUUCCGUUGGGGUAAUGGUAACGCGUCUCCCAGAUAAGGAGAAGACUGCGGGUUCGCGUCCCGUACGGAACG, for which the yeast fitness was no more than 0.5.

Consider GUUCCGUUGGUGUAAUGGUAACGCGUCUCCCUCCUAAGGAGCAGACUGCGGGUUCGAGUCCCGUACGGAACG, for which the yeast fitness turned out to be 0.91.

Take GUUCCGUUGGUGUAAUGGUAACGCGUCUCCCUCCUAAGGAGGAGACUGCGGGUUCGAGUCCCGUACGGAACG: the yeast fitness was 0.917.

As to GUUCCGUUGGUGUAAUGGUGACGCGUCUCCCUCCUAAGGAGAAGACUACGGGUUGGUGUCCCGUACGGAACG, the yeast fitness was no more than 0.5.

Regarding GUUCCGUUGGUGUACUCGUAAUGCGUCUCCCUCGUAAGGAGAAGACUGCGGGUUCGAGUCCCGUACGGAACG, the yeast fitness was no more than 0.5.

Consider GUUCCGUUGGUGUAAUGGUAACGCGUCUCCCUCCUUAGAAGAAGACUGCGGGUUCGAGUCCCGUACGGAACG, for which the yeast fitness was no more than 0.5.

GUUCCGUUGGUGUAAUGGUAACGCGUCUCCCUCCUAAGGAGAAGCCUGCGGCUUCGAGUCUCGUACGGAACG: the yeast fitness is no more than 0.5.

For GUUCCGUUGGUGUACUGGUAACGCGUCUCCCUCCUCUGGAGAAGACUGCGGGUUCGAGUCCCGUACGGAACG, the yeast fitness is no more than 0.5.

Take GUUCCGUUGGUGUAAUGGUAUCGCGUCUCCCUCCUAAGGAGAAGACUGCGGGUUAGAGUCCCGUACGGAACG: the yeast fitness amounted to 0.632.

On to GUUCCGUUGGGGUAAUGGUAACGCGUCUCCCUCCUAAGGAGAAGACAACGGGUUCGAGUCCCGUACGGAACG, for which the yeast fitness worked out at 0.58.

For the variant GUUCCGUUGGGGUAAUGGUAACGCGUCUCCCUCCUAAGGAGAAGACAGCGGAUUCGACUCCCCUAGGGAACG, the yeast fitness came out at 0.664.

With GUUCCGUUGGUGUACUGGUAACGCGUCUCCCUCCUAAGGAGAAGACUGCGGGUUCGAGUCCCGUACGGAACG, the yeast fitness came out at 0.595.

As for GUUCCGUUGGUGUGAUGGUAACACGUCUCCCUCCUAAGGAGAAGACUGCGGGUUCGAGUCCCGUACGGAACG, the yeast fitness was 0.504.

Regarding GUUCCGUUGGUGUAAUGGUAACGCGUCUCCCUCCUCAGGAGAAGACUGCGGGUUCGAGUCCCGUACGCAACG, the yeast fitness is no more than 0.5.

As for GUUCCGUUGGUGUAAUGGUGACCCGUCUCCUUCCUAAGGAGAAGAGUGCGGGUUCGAGUCCCGUACGGAUCG, the yeast fitness is no more than 0.5.

Regarding GUUCCGUUGGUGUAAUGGUAACGCGUCUCCCUCCUAAGGAGGAGACUGCGGGUUCGAGUCCGGUACGGUACG, the yeast fitness is no more than 0.5.
